Results from ChEMBL document CHEMBL1140815, “Synthesis and structure-activity relationship studies of tyrosine-based antagonists at the human P2X7 receptor” (Bioorg Med Chem Lett, 2008).

Key:
THP-1 [1] = assay: Inhibition of BzATP-stimulated IL1-beta release in human THP1 cells at 1 uM by ELISA; format: functional
P2X purinoceptor 7 [2] = target: T1, P2X purinoceptor 7 (Homo sapiens, UniProt Q99572); assay: Antagonist activity at human purinergic P2X7 receptor expressed in HEK293 cells assessed as inhibition of BzATP-induced ethidium bromide uptake; format: functional, cell-based
T1 sequence (Q99572 whole entry): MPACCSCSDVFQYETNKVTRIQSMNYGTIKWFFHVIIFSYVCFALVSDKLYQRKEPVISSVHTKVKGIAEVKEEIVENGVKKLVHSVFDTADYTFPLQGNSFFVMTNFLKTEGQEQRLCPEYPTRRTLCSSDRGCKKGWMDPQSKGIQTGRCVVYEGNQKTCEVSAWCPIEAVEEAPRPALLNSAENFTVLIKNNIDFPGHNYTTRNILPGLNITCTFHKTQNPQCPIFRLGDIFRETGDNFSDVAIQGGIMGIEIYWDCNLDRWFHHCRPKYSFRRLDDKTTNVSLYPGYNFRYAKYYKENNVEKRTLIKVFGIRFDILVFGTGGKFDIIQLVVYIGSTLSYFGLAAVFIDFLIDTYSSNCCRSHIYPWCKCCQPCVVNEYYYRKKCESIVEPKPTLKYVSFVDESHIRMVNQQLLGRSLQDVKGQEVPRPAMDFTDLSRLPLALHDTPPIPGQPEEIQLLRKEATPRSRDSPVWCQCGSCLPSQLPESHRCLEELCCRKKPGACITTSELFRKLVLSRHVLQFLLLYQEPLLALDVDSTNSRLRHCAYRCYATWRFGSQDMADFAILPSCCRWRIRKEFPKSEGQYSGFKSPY
Method in brief: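 Adherent HEK293 cells stably expressing human P2X7, resuspended at 2.5×10^6 cells/ml in HEPES salt solution (mM: ethidium bromide 0.1, EDTA 1, glucose 5, HEPES 20, KCl 140; pH 7.4). Cells added to compound-containing wells, then BzATP; 37°C for 120 min. Ethidium accumulation read by fluorescence (ex 530/em 590). IC50 from concentration–response curves; mean ± SD, 3–11 repeats.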

[3] = target: T2, P2X purinoceptor 7 (Homo sapiens) (UniProt Q99572); assay: Antagonist activity at human purinergic P2X7 receptor expressed in HEK293 cells assessed as inhibition of BzATP-induced ethidium bromide uptake at 10 uM; format: functional, cell-based
T2 sequence (whole entry): T1 sequence (Q99572 whole entry)

THP-1 [4] = assay: Inhibition of BzATP-stimulated IL1-beta release in human THP1 cells by ELISA; format: functional, cell-based
Method in brief: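 Compound given as a 30 min pretreatment, then 1 mM BzATP for 30 min. Mature IL-1β in the centrifuged supernatant quantified by ELISA.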

P2X purinoceptor 7 [5] = target: T1, P2X purinoceptor 7; assay: Antagonist activity at human purinergic P2X7 receptor expressed in HEK293 cells assessed as inhibition of ATP-induced K(+) efflux; format: functional, cell-based

Row | Compound | inhibition at 1 µM (THP-1 [1]) | IC50 (P2X purinoceptor 7 [2]) | inhibition [3] | IC50 (THP-1 [4]) | IC50 (P2X purinoceptor 7 [5])
1 | Cc1ccc(S(=O)(=O)Oc2ccc(C[C@H](NC(=O)OCc3ccccc3)C(=O)N3CCN(C(=O)c4ccc(F)cc4)CC3)cc2)cc1 | 68% | 0.319 µM | – | – | –
2 | CC(C)(C)OC(=O)N1CCN(C(=O)[C@H](Cc2ccc(OS(=O)(=O)c3ccc(CBr)cc3)cc2)NC(=O)OCc2ccccc2)CC1 | 52% | 2.46 µM | – | – | –
3 | C[C@H]1CN(C(=O)[C@H](Cc2ccc(OS(=O)(=O)c3ccc(I)cc3)cc2)NC(=O)OCc2ccccc2)CCN1C(=O)c1ccc(N(C)C)cc1 | 61% | – | 55% | – | –
4 | C[C@H]1CN(C(=O)[C@H](Cc2ccc(OS(=O)(=O)c3ccc(C#N)cc3)cc2)NC(=O)OCc2ccccc2)CCN1C(=O)c1ccc(N(C)C)cc1 | 59% | 0.539 µM | – | – | –
5 | Cc1ccc(S(=O)(=O)Oc2ccc(C[C@H](NC(=O)OCc3ccccc3)C(=O)N3CCN(C(=O)c4ccc(Br)cc4)CC3)cc2)cc1 | 78% | 0.481 µM | – | 0.881 µM | –
6 | Cc1ccc(S(=O)(=O)Oc2ccc(C[C@H](NC(=O)OCc3ccccc3)C(=O)N3CCN(C(=O)c4ccccc4)C[C@@H]3C)cc2)cc1 | 45% | 0.504 µM | – | – | –
7 | Cc1ccc(S(=O)(=O)Oc2ccc(C[C@H](NC(=O)OCc3ccccc3)C(=O)N3CCN(C(=O)c4ccc(C(F)(F)F)cc4)CC3)cc2)cc1 | 65% | 0.724 µM | – | – | –
8 | CC(C)(C)OC(=O)N1CCN(C(=O)[C@H](Cc2ccc(OS(=O)(=O)c3ccc(F)cc3)cc2)NC(=O)OCc2ccccc2)CC1 | 56% | 5.88 µM | – | – | –
9 | Cc1ccc(S(=O)(=O)Oc2ccc(C[C@@H](NC(=O)OCc3ccccc3)C(=O)N3CCN(C(=O)OC(C)(C)C)CC3)cc2)cc1 | 56% | 0.861 µM | – | – | –
10 | O=C(N[C@@H](Cc1ccc(OS(=O)(=O)c2ccc([N+](=O)[O-])cc2)cc1)C(=O)N1CCN(C(=O)c2ccccc2)CC1)OCc1ccccc1 | 48% | 0.117 µM | – | – | –
11 | Cc1ccc(S(=O)(=O)Oc2ccc(C[C@H](NC(=O)OCc3ccccc3)C(=O)N3CCN(C(=O)c4ccccc4)[C@@H](C)C3)cc2)cc1 | 69% | 0.26 µM | – | – | –
12 | Cc1ccc(S(=O)(=O)Oc2ccc(C[C@H](NC(=O)OCc3ccccc3)C(=O)N3CCN(C(=O)c4ccccc4)[C@H](C)C3)cc2)cc1 | 65% | 0.256 µM | – | – | –
13 | Cc1ccc(S(=O)(=O)Oc2ccc(C[C@H](NC(=O)OCc3ccccc3)C(=O)N3CCN(C(=O)c4ccccc4)CC3)cc2)cc1 | 70% | 0.599 µM | – | – | –
14 | Cc1ccc(S(=O)(=O)Oc2ccc(C[C@H](NC(=O)OCc3ccccc3)C(=O)N3CCN(C(=O)c4ccc(N(C)C)cc4)CC3)cc2)cc1 | 65% | 2.01 µM | – | – | –
15 | Cc1ccc(S(=O)(=O)Oc2ccc(C[C@H](NC(=O)OCc3ccccc3)C(=O)N3CCN(C(=O)c4ccc(N(C)C)cc4)[C@@H](C)C3)cc2)cc1 | 68% | – | 54% | – | –
16 | CC(C)(C)OC(=O)N1CCN(C(=O)[C@H](Cc2ccc(OS(=O)(=O)c3ccc(C#N)cc3)cc2)NC(=O)OCc2ccccc2)CC1 | 60% | 0.78 µM | – | – | –
17 | Cc1ccc(S(=O)(=O)Oc2ccc(C[C@@H](C(=O)N3CCN(C(=O)c4ccccc4)CC3)N(C)C(=O)OCc3ccccc3)cc2)cc1 | 47% | 1.36 µM | – | – | –
18 | CC(C)(C)OC(=O)N1CCN(C(=O)[C@H](Cc2ccc(OS(=O)(=O)c3ccc(OC(F)(F)F)cc3)cc2)NC(=O)OCc2ccccc2)CC1 | 46% | 0.725 µM | – | – | –
19 | CC(C)(C)OC(=O)N1CCN(C(=O)[C@H](Cc2ccc(OS(=O)(=O)c3cccc4cnccc34)cc2)NS(=O)(=O)c2cccc3cnccc23)CC1 | – | – | – | – | 0.04 µM
20 | CN([C@@H](Cc1ccc(OS(=O)(=O)c2cccc3cnccc23)cc1)C(=O)N1CCN(c2ccccc2)CC1)S(=O)(=O)c1cccc2cnccc12 | 83% | 0.175 µM | – | 0.188 µM | –
21 | CC(C)(C)OC(=O)N1CCN(C(=O)[C@H](Cc2ccc(OS(=O)(=O)c3ccc(I)cc3)cc2)NC(=O)OCc2ccccc2)CC1 | 72% | 3.54 µM | – | – | –
22 | O=C(N[C@@H](Cc1ccc(OS(=O)(=O)c2ccc(NC(=S)NCCCCNC(=S)Nc3ccc(S(=O)(=O)Oc4ccc(C[C@H](NC(=O)OCc5ccccc5)C(=O)N5CCN(C(=O)c6ccccc6)CC5)cc4)cc3)cc2)cc1)C(=O)N1CCN(C(=O)c2ccccc2)CC1)OCc1ccccc1 | 37% | – | 28% | – | –
23 | Cc1ccc(S(=O)(=O)Oc2ccc(C[C@H](NC(=O)OCc3ccccc3)C(=O)N3CCN(C(=O)OC(C)(C)C)CC3)cc2)cc1 | 72% | 1.54 µM | – | – | –
24 | CC(C)(C)OC(=O)N1CCN(C(=O)[C@H](Cc2ccc(OS(=O)(=O)c3ccc(Br)cc3)cc2)NC(=O)OCc2ccccc2)CC1 | 68% | 0.517 µM | – | – | –
